The source made the active and inactive calls. The calls are words filed in the database; no cut-off is given here.
Columns and labels:
[1] = molecular target: T1, Neuropeptide Y receptor type 1 (Homo sapiens, UniProt P25929); test: Displacement of [3H]-UR-MK114 from Y1R in human SK-N-MC cells; assay type: cell-based
T1 sequence (P25929 whole entry): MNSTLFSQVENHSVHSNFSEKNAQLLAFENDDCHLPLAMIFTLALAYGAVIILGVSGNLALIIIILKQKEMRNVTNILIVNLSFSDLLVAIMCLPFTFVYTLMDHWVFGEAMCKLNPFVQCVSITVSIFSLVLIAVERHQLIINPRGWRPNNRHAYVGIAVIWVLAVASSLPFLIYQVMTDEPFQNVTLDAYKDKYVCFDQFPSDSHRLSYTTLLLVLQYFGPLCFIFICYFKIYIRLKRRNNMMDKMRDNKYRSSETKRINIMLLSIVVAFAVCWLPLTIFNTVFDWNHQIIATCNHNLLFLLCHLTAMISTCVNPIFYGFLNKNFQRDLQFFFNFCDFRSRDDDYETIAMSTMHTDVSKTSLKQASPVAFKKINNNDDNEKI

[2] = Chemical stability of the compound in DMSO at below 0 degC; assay type: physicochemical
[3] = molecular target: T1, Neuropeptide Y receptor type 1; test: Displacement of [3H]-UR-MK114 from Y1R in human SK-N-MC cells by radioligand competition binding
[4] = Chemical stability in aqueous buffer assessed as compound decomposition after 90 mins at pH 7 by HPCL; assay type: physicochemical; details: read-out: Activity
Procedure, shortened: (§1)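 Compound at 50 µM final (from 1 mM DMSO stock) in PBS pH 7.0, 20 °C; aliquots at 20 and 90 min diluted with acetonitrile/H2O/1% TFA, analysed by RP-HPLC (220 nm); release of parent argininamide quantified against a five-point calibration curve (0.3–25 µM).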

[5] = molecular target: T2, Neuropeptide Y receptor type 1 (Homo sapiens) (UniProt P25929); test: Antagonist activity at Y1R in human HEL cells assessed as inhibition of pNPY induced [Ca2+] mobilisation; assay type: functional, cell-based
T2 sequence (whole entry): T1 sequence (P25929 whole entry)

[6] = molecular target: T3, Neuropeptide Y receptor type 2 (Homo sapiens, UniProt P49146); test: Displacement of Dy-635-pNPY from human Y2R expressed in CHO cells by flow cytometry; assay type: cell-based
T3 sequence (P49146 whole entry): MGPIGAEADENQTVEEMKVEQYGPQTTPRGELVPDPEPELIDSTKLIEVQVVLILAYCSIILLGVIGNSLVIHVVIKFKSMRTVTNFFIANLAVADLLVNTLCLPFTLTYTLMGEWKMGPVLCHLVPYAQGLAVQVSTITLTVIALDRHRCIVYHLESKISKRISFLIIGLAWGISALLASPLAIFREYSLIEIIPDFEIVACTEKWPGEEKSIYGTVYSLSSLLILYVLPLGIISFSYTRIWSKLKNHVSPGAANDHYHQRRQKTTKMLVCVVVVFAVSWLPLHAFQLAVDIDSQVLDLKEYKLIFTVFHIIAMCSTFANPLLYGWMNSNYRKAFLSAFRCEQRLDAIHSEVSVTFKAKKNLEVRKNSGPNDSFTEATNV
Procedure, shortened: (§2)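 Flow cytometric displacement of labelled peptides: Cy5-[K4]-hPP on CHO-Y4 cells; Dy-635-pNPY or Cy5-pNPY on CHO-Y2 and HEC-1B-Y5 cells. Test ligands only at 1 and 10 µM or at 0.3 and 1 µM; for the red-excitable ligand, its own fluorescence without peptide was subtracted.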

[7] = molecular target: Neuropeptide Y receptor type 4 (Homo sapiens, UniProt P50391); test: Displacement of Cy5-[K4]-hpp from human Y4R expressed in CHO cells by flow cytometry; assay type: cell-based; procedure, shortened: as §2
Chain of Neuropeptide Y receptor type 4 (P50391 whole entry): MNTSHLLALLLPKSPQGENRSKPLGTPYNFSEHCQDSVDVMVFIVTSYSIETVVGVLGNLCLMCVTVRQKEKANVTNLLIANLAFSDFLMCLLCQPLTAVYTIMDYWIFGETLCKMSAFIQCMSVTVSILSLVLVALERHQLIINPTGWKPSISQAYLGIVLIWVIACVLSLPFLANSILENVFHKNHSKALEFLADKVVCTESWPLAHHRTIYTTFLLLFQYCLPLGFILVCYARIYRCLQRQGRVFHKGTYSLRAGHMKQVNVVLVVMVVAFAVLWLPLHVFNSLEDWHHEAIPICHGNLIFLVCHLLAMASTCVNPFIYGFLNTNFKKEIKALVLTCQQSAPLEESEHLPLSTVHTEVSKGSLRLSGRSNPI

[8] = molecular target: T1, Neuropeptide Y receptor type 1; test: Binding affinity at Y1R in human MCF-7 cells by flow cytometry; assay type: cell-based, MCF7
Procedure, shortened: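 MCF-7-Y1 cells given 1 nM 17β-estradiol 3 days beforehand, trypsinised, suspended at 0.5–1 × 10^6 cells/mL in HEPES-buffered saline, 1% DMSO; saturation with fluorescent ligand 1–50 nM (non-specific: 200-fold BIBP 3226) or competition against 10 nM labelled ligand (0.03–3000 nM competitor); 15 min dark, rt; 635 nm excitation, FL-4 readout, 20,000 gated events.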

[9] = molecular target: T4, Neuropeptide Y receptor type 5 (Homo sapiens, UniProt Q15761); test: Displacement of Dy-635-pNPY from human Y5R expressed in HEC-1B cells by flow cytometry
T4 sequence (Q15761 whole entry): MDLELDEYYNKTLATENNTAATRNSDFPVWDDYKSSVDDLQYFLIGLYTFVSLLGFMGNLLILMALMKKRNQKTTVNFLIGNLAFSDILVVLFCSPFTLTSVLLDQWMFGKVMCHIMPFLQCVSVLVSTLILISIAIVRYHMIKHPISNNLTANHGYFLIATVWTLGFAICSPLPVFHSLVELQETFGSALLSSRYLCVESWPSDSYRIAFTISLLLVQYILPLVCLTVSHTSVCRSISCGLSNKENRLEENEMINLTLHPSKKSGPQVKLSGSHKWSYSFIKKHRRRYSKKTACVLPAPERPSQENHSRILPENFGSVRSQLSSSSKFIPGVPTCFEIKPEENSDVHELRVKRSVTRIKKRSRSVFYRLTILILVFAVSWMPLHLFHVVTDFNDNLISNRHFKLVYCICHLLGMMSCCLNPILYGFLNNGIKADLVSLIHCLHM

[10] = molecular target: T2, Neuropeptide Y receptor type 1 (Homo sapiens); test: Antagonist activity at Y1R in human MCF-7 cells at 50 nM after 12 to 15 mins by fluorescence confocal microscopy; assay type: functional, cell-based; details: MCF7
Procedure, shortened: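 MCF-7-Y1 cells (MCF-7 subclone with 2–3-fold higher Y1R expression) pretreated 48 or 72 h with 1 nM 17β-estradiol; live-cell confocal imaging of fluorescent ligand (50–80 nM) after 5–23 min at rt in Leibovitz L15; non-specific binding with excess BIBP 3226 (5 µM or 80–125-fold); autofluorescence control.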

[11] = Chemical stability in aqueous buffer assessed as compound decomposition after 20 mins at pH 7 by HPCL; assay type: physicochemical; details: read-out: Activity; procedure, shortened: as §1

## CN(C)c1ccc(/C=C/C=C/c2sc3ccccc3[n+]2CCCC(=O)NCCCCNC(=O)/N=C(/N)NCCC[C@@H](NC(=O)C(c2ccccc2)c2ccccc2)C(=O)NCc2ccc(O)cc2)cc1.O=C([O-])C(F)(F)F
[1]
  Ki: 26 nM
[2]
  Stability: 12 months
[3]
  Ki: 26 nM
[4]
  degraded at 1.5 h: 0%
[5]
  Kb: 0.7 nM
[6]
  IC50: > 1000 nM
  Ki: > 500 nM
[7]
  IC50: > 1000 nM
  Ki: > 500 nM
[8]
  Kd: 5 nM
[9]
  IC50: > 1000 nM
  Ki: > 400 nM
[10]
  Activity: Active
[11]
  degraded at 20 min: 0%
